In brackets after ≈: the same amount, converted by molar mass. Activity calls are given as the source filed them. No cut-off for these calls is given here.
Assays:
[1] = Metabolic stability in rat hepatic microsomes after 20 mins by HPLC/MS analysis; assay type: ADME; conditions: liver microsomes, read-out: Stability
How it was run: (§1)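 Hepatic microsomes, 0.2 mg/mL protein, in 50 mmol/L potassium phosphate pH 7.4 with […] test compound. An NADPH-generating system (MgCl2, glucose-6-phosphate, β-NADP+, G6PDH) added at 10% of the reaction volume. Incubated at 37 °C for 0 and 20 min.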

[2] = biological target: T1, Extracellular calcium-sensing receptor (Homo sapiens, UniProt P41180); experiment: Inhibition of CaSR expressed in CHO cells incubated with compound for 10 mins measured after 1 hr by [35S]GTPgammaS binding assay; assay type: functional, cell-based
T1 sequence (P41180 whole entry): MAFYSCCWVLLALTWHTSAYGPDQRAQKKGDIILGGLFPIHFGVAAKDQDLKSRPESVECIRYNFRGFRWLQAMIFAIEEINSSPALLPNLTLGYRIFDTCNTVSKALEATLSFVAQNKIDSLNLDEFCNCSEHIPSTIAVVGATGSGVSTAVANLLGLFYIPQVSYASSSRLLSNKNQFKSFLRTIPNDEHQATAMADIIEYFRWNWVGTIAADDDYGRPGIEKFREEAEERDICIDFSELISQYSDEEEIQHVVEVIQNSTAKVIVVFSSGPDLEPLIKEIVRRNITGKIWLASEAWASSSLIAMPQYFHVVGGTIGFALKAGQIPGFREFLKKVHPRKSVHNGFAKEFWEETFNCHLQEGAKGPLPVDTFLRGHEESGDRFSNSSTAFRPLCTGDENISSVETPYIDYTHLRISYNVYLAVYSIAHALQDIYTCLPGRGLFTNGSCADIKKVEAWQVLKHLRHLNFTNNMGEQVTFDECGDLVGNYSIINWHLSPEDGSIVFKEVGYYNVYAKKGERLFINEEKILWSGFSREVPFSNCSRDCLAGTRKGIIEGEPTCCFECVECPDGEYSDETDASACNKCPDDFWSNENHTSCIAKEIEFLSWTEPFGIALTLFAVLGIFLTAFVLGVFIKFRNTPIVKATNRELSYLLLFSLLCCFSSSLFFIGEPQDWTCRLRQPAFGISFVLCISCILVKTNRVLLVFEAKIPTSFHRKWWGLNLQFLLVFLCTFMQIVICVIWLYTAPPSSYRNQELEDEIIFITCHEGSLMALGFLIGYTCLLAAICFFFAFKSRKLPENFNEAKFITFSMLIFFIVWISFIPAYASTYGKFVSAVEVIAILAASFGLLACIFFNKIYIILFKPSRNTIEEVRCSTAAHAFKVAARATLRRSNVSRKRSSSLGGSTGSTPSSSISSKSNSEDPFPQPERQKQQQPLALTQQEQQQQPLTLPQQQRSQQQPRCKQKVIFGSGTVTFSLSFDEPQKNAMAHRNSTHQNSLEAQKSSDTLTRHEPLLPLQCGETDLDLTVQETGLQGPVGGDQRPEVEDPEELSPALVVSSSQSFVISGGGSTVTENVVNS
How it was run: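 Membranes from CaSR-expressing CHO cells preincubated with compound for 10 min. Binding then run 1 h at room temperature in 20 mM HEPES pH 7.4, 100 mM NaCl, 1 mM MgCl2, 167 μg/mL DTT, 5 μM GDP, 0.4 nM [35S]GTPγS and 6 mM CaCl2. Samples filtered through GF/C and washed with PBS; radioactivity counted by scintillation. IC50 obtained by nonlinear regression.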

[3] = Thermodynamic solubility of the compound in aqueous buffer containing 20 mmol/L sodium glycochenodeoxycholate at pH 6.8 by HPLC analysis; assay type: physicochemical; conditions: aqueous buffer with 20 mmol/L sodium glycochenodeoxycholate
How it was run: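 Compound added to pH 6.8 aqueous buffer containing 20 mmol/L sodium glycochenodeoxycholate; after incubation, precipitate removed by filtration and filtrate concentration determined by HPLC.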

[4] = Metabolic stability in human hepatic microsomes after 20 mins by HPLC/MS analysis; assay type: ADME; conditions: liver microsomes, read-out: Stability; how it was run: as §1
Rattus norvegicus [5] = experiment: Increase of PTH level in rat plasma at 10 mg/kg, po after 2 hrs by ELISA; assay type: functional, organism-based; parameters: dose 10 mg/kg
[6] = Cmax in Crl:CD(SD) rat at 10 mg/kg, po; assay type: ADME, organism-based; parameters: dose 10 mg/kg, route oral; conditions: in vivo
How it was run: (§2)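 Nonfasted female Crl:CD(SD) rats, 12 weeks old, n = 3, given 10 mg/kg orally as a 0.5% methylcellulose suspension. Plasma collected at 0.25, 0.5, 1, 2, 4, 8 and 24 h, deproteinized with acetonitrile, diluted with 0.01 mol/L ammonium acetate. Drug measured by HPLC on an ODS column, ammonium acetate/acetonitrile 3/7, 40 °C, UV 262 nm.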

[7] = Mean residence time in Crl:CD(SD) rat at 10 mg/kg, po; assay type: ADME, organism-based; parameters: dose 10 mg/kg, route oral; conditions: in vivo; how it was run: as §2
[8] = AUC (0 to 24 hrs) in Crl:CD(SD) rat at 10 mg/kg, po; assay type: ADME, organism-based; parameters: time < 24 hr, dose 10 mg/kg, route oral; conditions: plasma; how it was run: as §2
[9] = Tmax in Crl:CD(SD) rat at 10 mg/kg, po; assay type: ADME, organism-based; parameters: dose 10 mg/kg, route oral; conditions: in vivo; how it was run: as §2
Caco-2 [10] = experiment: Apparent permeability across apical to basolateral side in human Caco2 cells at 10 umol/L; assay type: ADME, cell-based; conditions: caco-2, 10 µM
How it was run: (§3)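 Confluent Caco-2 monolayers on collagen-coated polycarbonate Transwell membranes. Buffer is HBSS with 10 mmol/L HEPES, 15 mmol/L glucose and 1% BSA, pH 7.3-7.5. Compound at 10 μmol/L dosed apically (A-to-B) or basolaterally (B-to-A), 37 °C, 5% CO2. Receivers sampled at 1 and 2 h. Lucifer yellow integrity check and cell-free blank run. LC/MS/MS read-out; Papp calculated; duplicates.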

Rattus norvegicus [11] = experiment: Induction of bone formation in osteopenic ovariectomized CD(SD)IGS rat model assessed as proximal tibia bone mineral density at 10 mg/kg, po administered once daily for 3 months measured after 1 day last post treatment (reference value: 649+/- 8 mg/cm3); assay type: functional
Rattus norvegicus [12] = experiment: Increase of PTH level in rat plasma at 10 mg/kg, po after 30 mins by ELISA; assay type: functional
Rattus norvegicus [13] = experiment: Induction of bone formation in osteopenic ovariectomized CD(SD)IGS rat model assessed as distal femur BMD at 10 mg/kg, po administered once daily for 3 months measured after 1 day last post treatment (reference value: 622+/- 7 mg/cm3); assay type: functional
Caco-2 [14] = experiment: Apparent permeability across apical to basolateral side of human Caco2 cells at 10 umol/L; assay type: ADME, cell-based; conditions: caco-2, 10 µM, in the assay text read “basolateral to apical” for “apical to basolateral”; how it was run: as §3
Rattus norvegicus [15] = experiment: Induction of bone formation in osteopenic ovariectomized CD(SD)IGS rat model assessed as plasma osteocalcin level at 10 mg/kg, po administered once daily for 3 months measured after 2 months by RIA (reference value: 21.1+/- 2.4 ng/ml); assay type: functional

SMILES | IC50 [2] [nM] | solubility thermodynamic [3] [µg/mL] | other results
CCC(CC)(NC(=O)c1cnn2c1NC(c1ccccc1)CC2(C)C)c1ccc(OCc2ccccc2)cc1 (stereo not drawn) | 8.5 | 24.3 (≈ 46.5 µM) | microsomal CLint [1]: 24 µL/min/mg; microsomal CLint [4]: 48 µL/min/mg
CCC(CC)(NC(=O)c1cnn2c1N[C@@H](c1ccccc1)CC2(C)C)c1ccc(C)cc1 | 2.3 |  | 
O=C(NCc1ccc(C(F)(F)F)cc1)c1cnn2c1N[C@H](c1ccccc1)C[C@@H]2C(F)(F)F | 2900 |  | 
CCC(CC)(NC(=O)c1cnn2c1NC(c1ccccc1)CC2(C)C)c1ccc(C)cc1 (racemic) |  |  | Activity (Rattus norvegicus [5]): inactive
CCC(CC)(NC(=O)c1cnn2c1NC(c1ccccc1)CC2(C)C)c1ccc(Cl)cc1.Cl (stereo not drawn) |  | 126 | Cmax [6]: 374 ng/mL; MRT [7]: 5.65 h; AUC(0-t) at 24 h [8]: 2460 ng·h/mL; Tmax [9]: 0.67 h
CCOC(=O)c1ccc(C(CC)(CC)NC(=O)c2cnn3c2NC(c2ccccc2)CC3(C)C)cc1 (stereo not drawn) [listing 1 of 2 here] | 5.2 | 5.4 (≈ 11.1 µM) | 
CC(C)C(NC(=O)c1cnn2c1NC(c1ccccc1)CC2(C)C)(c1ccc(C(F)(F)F)cc1)C(C)C (stereo not drawn) | 30 |  | 
CCC(CC)(NC(=O)c1cnn2c1NC(c1ccccc1)CC2(C)C)c1cccc(F)c1 (stereo not drawn) | 25 |  | 
CC(C)(NC(=O)c1cnn2c1NC(c1ccccc1)CC2(C)C)c1ccc(C(F)(F)F)cc1 (stereo not drawn) | 3.5 |  | 
CCC(CC)(NC(=O)c1cnn2c1NC(c1ccccc1)CC2(C)C)c1ccc(C)cc1.CS(=O)(=O)O (stereo not drawn) |  | 118 | 
CCC(CC)(NC(=O)c1cnn2c1NC(c1ccccc1)CC2(C)C)c1ccc(C)cc1 (stereo not drawn) | 5.5 | 15.6 (≈ 36.2 µM) | microsomal CLint [1]: 164 µL/min/mg; microsomal CLint [4]: 122 µL/min/mg
CCC(CC)(NC(=O)c1cnn2c1NC(c1ccccc1)CC2(C)C)c1ccc(OC(C)=O)cc1 (stereo not drawn) | 31 |  | 
CCC(CC)(NC(=O)c1cnn2c1NC(c1ccccc1)CC2(C)C)c1ccc(F)cc1 (stereo not drawn) | 7.3 | 8.5 (≈ 19.6 µM) | microsomal CLint [1]: 129 µL/min/mg; microsomal CLint [4]: 89 µL/min/mg
CCC(=O)Oc1ccc(C(CC)(CC)NC(=O)c2cnn3c2NC(c2ccccc2)CC3(C)C)cc1 (stereo not drawn) | 12 |  | 
O=C(NC(c1ccccc1)c1ccccc1)c1cnn2c1N[C@H](c1ccccc1)C[C@@H]2C(F)(F)F | 380 |  | 
CCC(CC)(NC(=O)c1cnn2c1NC(c1ccccc1)CC2(C)C)c1ccc(C)cc1.Cl (racemic) | 4.9 | 140 | Cmax [6]: 374 ng/mL; Papp (Caco-2 [10]): 58.9 10^-6 cm/s; Activity (Rattus norvegicus [11]): 700 mg/cm3; Activity (Rattus norvegicus [12]): 120 pg/mL; MRT [7]: 5.65 h; AUC(0-t) at 24 h [8]: 2460 ng·h/mL; Tmax [9]: 0.67 h; Activity (Rattus norvegicus [13]): 660 mg/cm3; Papp (Caco-2 [14]): 42.7 10^-6 cm/s; Activity (Rattus norvegicus [15]): 28.4 ng/mL

SMILES | IC50 [2] [nM] | solubility thermodynamic [3] [µg/mL] | other results
CCCC(CCC)(NC(=O)c1cnn2c1NC(c1ccccc1)CC2(C)C)c1ccc(C(F)(F)F)cc1 (stereo not drawn) | 4.4 |  | 
CCC(CC)(NC(=O)c1cnn2c1NC(c1ccccc1)CC2(C)C)c1ccc(C(F)(F)F)cc1 (stereo not drawn) | 7.6 | 4.6 (≈ 9.49 µM) | Papp (Caco-2 [10]): 32.7 10^-6 cm/s; microsomal CLint [1]: 13 µL/min/mg; microsomal CLint [4]: 14 µL/min/mg; Papp (Caco-2 [14]): 24.2 10^-6 cm/s
CCC(CC)(NC(=O)c1cnn2c1NC(c1ccccc1)CC2(C)C)c1ccc(Cl)cc1.CS(=O)(=O)O (stereo not drawn) |  | 164 | 
CC(=O)O.CCC(CC)(NC(=O)c1cnn2c1NC(c1ccccc1)CC2(C)C)c1ccc(Cl)cc1 (stereo not drawn) |  | 202 | 
CCC(CC)(NC(=O)c1cnn2c1NC(c1ccccc1)CC2(C)C)c1ccccc1F (stereo not drawn) | 12 |  | 
CCC(CC)(NC(=O)c1cnn2c1NC(c1ccccc1)CC2(C)C)c1ccc(Cl)cc1.O=S(=O)(O)O (stereo not drawn) |  | 202 | 
CCC(CC)(NC(=O)c1cnn2c1NC(c1ccccc1)CC2(C)C)c1ccc(COC(C)=O)cc1 (stereo not drawn) | 14 |  | 
CCC(CC)(NC(=O)c1cnn2c1NC(c1ccccc1)CC2(C)C)c1cccc(Cl)c1 (stereo not drawn) | 17 |  | 
CCCCC(CCCC)(NC(=O)c1cnn2c1NC(c1ccccc1)CC2(C)C)c1ccc(C(F)(F)F)cc1 (stereo not drawn) | 23 |  | 
CCC(CC)(NC(=O)c1cnn2c1NC(c1ccccc1)CC2(C)C)c1ccc(OC)cc1 (stereo not drawn) | 6.6 | 59.6 (≈ 133 µM) | microsomal CLint [1]: 158 µL/min/mg; microsomal CLint [4]: 67 µL/min/mg
CCC(CC)(NC(=O)c1cnn2c1NC(c1ccccc1)CC2(C)C)c1ccccc1 (stereo not drawn) | 3.4 | 22.3 (≈ 53.5 µM) | microsomal CLint [1]: 215 µL/min/mg; microsomal CLint [4]: 209 µL/min/mg
CCC(CC)(NC(=O)c1cnn2c1N[C@H](c1ccccc1)CC2(C)C)c1ccc(C)cc1 | 31 |  | 
CCOC(=O)c1ccc(C(CC)(CC)NC(=O)c2cnn3c2NC(c2ccccc2)CC3(C)C)cc1 (stereo not drawn) [listing 2 of 2 here] |  |  | microsomal CLint [1]: 138 µL/min/mg; microsomal CLint [4]: 91 µL/min/mg
CCC(CC)(NC(=O)c1cnn2c1NC(c1ccccc1)CC2(C)C)c1ccc(Cl)cc1 (stereo not drawn) | 7.4 | 54 (≈ 120 µM) | Papp (Caco-2 [10]): 52.6 10^-6 cm/s; microsomal CLint [1]: 57 µL/min/mg; microsomal CLint [4]: 18 µL/min/mg; Papp (Caco-2 [14]): 36.8 10^-6 cm/s
CC1(C)CC(c2ccccc2)Nc2c(C(=O)NC(c3ccc(C(F)(F)F)cc3)(C3CCCCC3)C3CCCCC3)cnn21 (stereo not drawn) | 150 |  | 
